The source made the active and inactive calls. No cut-off for these calls is given here.
What was measured:
Hippocampus = assay: Antiexcitatory activity in rat hippocampus pyramidal CA1 region assessed as reduction in field excitatory postsynaptic potential at 16 uM by electrophysiologic method; format: functional
How it was run: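 Acute rat hippocampal slices; recording solution ACSF with 3 mM CaCl2 and 1.5 mM MgSO4, 1.5–2 mL/min flow, 34 °C. Schaffer collaterals stimulated; fEPSP amplitude recorded in CA1 pyramidal layer before, during and after bath application of compound in ACSF. Amplitudes normalized to 10-min control period; four slices per compound.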

Rattus norvegicus [1] = assay: Inhibition of NMDA in intraperitoneally dosed Wistar rat hippocampus pyramidal CA1 region assessed as reduction in amplitude of population spike by electrophysologic method; format: functional, organism-based
Mus musculus [2] = assay: Toxicity in C57/BL6 mouse assessed as effect on ambulation time dosed intraperitoneally equimolar to 200 mg/kg KYNA-1 as single dose measured after 2 hrs by open field test; format: organism-based, C57Bl/6; design: dose 200 mg/kg, route intraperitoneal; conditions: in vivo, ip
How it was run: (§1)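 Six-week-old male C57Bl/6 mice, dosed ip once daily at 5 mL/kg in distilled water adjusted to pH 6.5; saline controls. Acute testing was 2 h after a single dose; chronic testing was on day 9, 2 h after the last of 9 daily doses. Each mouse was placed in a black open-field box (48×48×40 cm) and video-tracked for 5 min, scoring ambulation time, mean velocity and rearings.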

Mus musculus [3] = assay: Toxicity in C57/BL6 mouse assessed as decrease in number of rearings dosed intraperitoneally equimolar to 200 mg/kg KYNA-1 for 9 days measured after 2 hrs post last dose by open field test; format: organism-based, C57Bl/6; design: dose 200 mg/kg, route intraperitoneal; conditions: in vivo, ip; how it was run: as §1
Mus musculus [4] = assay: Toxicity in C57/BL6 mouse assessed as effect on ambulation time dosed intraperitoneally equimolar to 200 mg/kg KYNA-1 for 9 days measured after 2 hrs post last dose by open field test; format: organism-based, C57Bl/6; design: dose 200 mg/kg, route intraperitoneal; conditions: in vivo, ip; how it was run: as §1
Mus musculus [5] = assay: Toxicity in C57/BL6 mouse assessed as effect on movement velocity dosed intraperitoneally equimolar to 200 mg/kg KYNA-1 for 9 days measured after 2 hrs post last dose by open field test; format: organism-based, C57Bl/6; design: dose 200 mg/kg, route intraperitoneal; conditions: in vivo, ip; how it was run: as §1
Mus musculus [6] = assay: Toxicity in C57/BL6 mouse assessed as decrease in number of rearings dosed intraperitoneally equimolar to 200 mg/kg KYNA-1 as single dose measured after 2 hrs by open field test; format: organism-based, C57Bl/6; design: dose 200 mg/kg, route intraperitoneal; conditions: in vivo, ip; how it was run: as §1
Mus musculus [7] = assay: Toxicity in C57/BL6 mouse assessed as effect on movement velocity dosed intraperitoneally equimolar to 200 mg/kg KYNA-1 as single dose measured after 2 hrs by open field test; format: organism-based, C57Bl/6; design: dose 200 mg/kg, route intraperitoneal; conditions: in vivo, ip; how it was run: as §1
Mus musculus [8] = assay: Toxicity in C57/BL6 mouse assessed as decrease in number of rearings at 200 mg/kg, ip administered as single dose measured after 2 hrs by open field test; format: organism-based, C57Bl/6; design: dose 200 mg/kg, route intraperitoneal; conditions: in vivo; how it was run: as §1
Rattus norvegicus [9] = assay: Inhibition of NMDA in Wistar rat hippocampus pyramidal CA1 region assessed as reduction in amplitude of population spike at 200 mg/kg/day, ip up to 90 mins by electrophysologic method; format: functional; conditions: 1.5 h, read-out: INH, route intraperitoneal
Mus musculus [10] = assay: Toxicity in C57/BL6 mouse assessed as decrease in number of rearings at 200 mg/kg, ip for 9 days measured after 2 hrs post last dose by open field test; format: organism-based, C57Bl/6; design: dose 200 mg/kg, route intraperitoneal; conditions: in vivo; how it was run: as §1
Rattus norvegicus [11] = assay: Inhibition of NMDA in Wistar rat hippocampus pyramidal CA1 region assessed as reduction in amplitude of population spike at 200 mg/kg/day, ip measured up to 60 mins by electrophysologic method; format: functional; conditions: 1 h, read-out: INH, route intraperitoneal
Mus musculus [12] = assay: Toxicity in C57/BL6 mouse assessed as effect on movement velocity at 200 mg/kg, ip administered as single dose measured after 2 hrs by open field test; format: organism-based, C57Bl/6; design: dose 200 mg/kg, route intraperitoneal; conditions: in vivo; how it was run: as §1
Mus musculus [13] = assay: Toxicity in C57/BL6 mouse assessed as effect on ambulation time at 200 mg/kg, ip administered as single dose measured after 2 hrs by open field test; format: organism-based, C57Bl/6; design: dose 200 mg/kg, route intraperitoneal; conditions: in vivo; how it was run: as §1
Mus musculus [14] = assay: Toxicity in C57/BL6 mouse assessed as effect on movement velocity at 200 mg/kg, ip for 9 days measured after 2 hrs post last dose by open field test; format: organism-based, C57Bl/6; design: dose 200 mg/kg, route intraperitoneal; conditions: in vivo; how it was run: as §1
Mus musculus [15] = assay: Toxicity in C57/BL6 mouse assessed as effect on ambulation time at 200 mg/kg, ip for 9 days measured after 2 hrs post last dose by open field test; format: organism-based, C57Bl/6; design: dose 200 mg/kg, route intraperitoneal; conditions: in vivo; how it was run: as §1

## O=C(c1cc(=O)c2ccccc2[nH]1)N1CCN(Cc2ccccc2)CC1
Hippocampus
  Activity: inactive

## O=C(O)c1cc(=O)c2ccccc2[nH]1 [TRANSTORINE]
Hippocampus
  Activity: 70%

## O=C(NCCN1CCCC1)c1cc(=O)c2ccccc2[nH]1
Hippocampus
  Activity: inactive

## CN(C)CCCNC(=O)c1cc(=O)c2ccccc2[nH]1
Hippocampus
  Activity: inactive
Rattus norvegicus [1]
  inhibition: inactive

## CN1CCN(C(=O)c2cc(=O)c3ccccc3[nH]2)CC1
Hippocampus
  Activity: inactive

## Nc1ccccc1C(=O)C[C@H](N)C(=O)O.O=S(=O)(O)O
Mus musculus [2]
  Activity: Non-toxic
Mus musculus [3]
  Activity: Toxic
Mus musculus [4]
  Activity: Non-toxic
Mus musculus [5]
  Activity: Non-toxic
Mus musculus [6]
  Activity: Toxic
Hippocampus
  Activity: inactive
Mus musculus [7]
  Activity: Non-toxic

## CN(C)CCCNC(=O)c1cc(O)c2ccccc2n1.Cl
Mus musculus [2]
  Activity: Non-toxic
Mus musculus [3]
  Activity: Non-toxic
Mus musculus [4]
  Activity: Non-toxic
Mus musculus [5]
  Activity: Non-toxic
Mus musculus [6]
  Activity: Non-toxic
Mus musculus [7]
  Activity: Non-toxic

## O=C(NCCN1CCCCC1)c1cc(=O)c2ccccc2[nH]1
Hippocampus
  Activity: inactive

## CN1CCCCC1CNC(=O)c1cc(=O)c2ccccc2[nH]1 (centres undefined)
Hippocampus
  Activity: inactive

## CN(C)CCNC(=O)c1cc(O)c2ccccc2n1.Cl
Mus musculus [8]
  Activity: Toxic
Rattus norvegicus [9]
  inhibition in vivo at 200 mg/kg/day: 30%
Mus musculus [10]
  Activity: Non-toxic
Rattus norvegicus [11]
  inhibition in vivo at 200 mg/kg/day: 25%
Mus musculus [12]
  Activity: Non-toxic
Mus musculus [13]
  Activity: Non-toxic
Mus musculus [14]
  Activity: Non-toxic
Mus musculus [15]
  Activity: Non-toxic
Hippocampus
  Activity: 50%

## O=C(NCCN1CCOCC1)c1cc(=O)c2ccccc2[nH]1
Hippocampus
  Activity: inactive

## Cl.O=C(NCCN1CCCC1)c1cc(O)c2ccccc2n1
Mus musculus [2]
  Activity: Non-toxic
Mus musculus [3]
  Activity: Non-toxic
Mus musculus [4]
  Activity: Non-toxic
Mus musculus [5]
  Activity: Non-toxic
Mus musculus [6]
  Activity: Non-toxic
Mus musculus [7]
  Activity: Non-toxic

## O=C(c1cc(=O)c2ccccc2[nH]1)N1CCNCC1
Hippocampus
  Activity: inactive

## CCN(CC)CCNC(=O)c1cc(=O)c2ccccc2[nH]1
Hippocampus
  Activity: inactive
